Results: the array DNA melting data of Ke et al. (doi:10.1101/2024.01.08.574731)

How the values were obtained:
[1] = melting temperature; fluorescence melt of hairpins on a sequencing array, two-state fit, raised by 9.35 °C to match UV melts; settings: sodium 0.088 M
Summary of the method: (§1)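 Bootstrapped two-state fits yielded melting temperature and folding enthalpy for library hairpins. Cy3 fluorescence, with annealed Cy3 and quencher oligos, was imaged on a sequenced MiSeq flow cell in 50 mM Na-HEPES pH 8.0, 25 mM NaCl in 2.5 °C steps up to 60 °C, and normalised to pre-quench Cy3 and to control constructs. Four replicates were combined by inverse variance, and fitted temperatures were raised by 9.35 °C to match UV melts.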

[2] = folding enthalpy; higher = less favourable; fluorescence melt of hairpins on a sequencing array, two-state fit; settings: sodium 0.088 M
Summary of the method: as §1

## GAGCTTGGAAACAAGCCC (.(((((....))))).)
[1]
  Tm: 42.8 °C
[2]
  folding enthalpy: -13.2 kcal/mol

## GAGCTTGGAAACAAGTTC ((.((((....)))).))
[1]
  Tm: 44.1 °C
[2]
  folding enthalpy: -25.9 kcal/mol

## GAGGAACGAAAGTTCTC (((.(((....))))))
[1]
  Tm: 38.9 °C
[2]
  folding enthalpy: -13.6 kcal/mol

## GAGGAACGAAAGTTTCTC (((.(((....))).)))
[1]
  Tm: 49.9 °C
[2]
  folding enthalpy: -35.9 kcal/mol

## GAGGAAGGAAACTCCCTC ((((.((....)).))))
[1]
  Tm: 32.1 °C
[2]
  folding enthalpy: -25 kcal/mol

## GAGGAAGGAAACTTCCTC (((((((....)))))))
[1]
  Tm: 59 °C
[2]
  folding enthalpy: -35.5 kcal/mol

## GAGGACGAAAGTCAACTC ((((((....)))..)))
[1]
  Tm: 38.2 °C
[2]
  folding enthalpy: -19.7 kcal/mol

## GAGGACGCGAAAGCGCTC (((..(((....))))))
[1]
  Tm: 36.9 °C
[2]
  folding enthalpy: -12.9 kcal/mol

## GAGGACGGAAACGTCCCC (.(((((....))))).)
[1]
  Tm: 42.3 °C
[2]
  folding enthalpy: -10.4 kcal/mol

## GAGGAGGGAAACCCCCTC ((((.((....)).))))
[1]
  Tm: 46.5 °C
[2]
  folding enthalpy: -26 kcal/mol

## GAGGAGGGAAACCTCCCC (.(((((....))))).)
[1]
  Tm: 40.9 °C
[2]
  folding enthalpy: -11.8 kcal/mol

## GAGGAGGGAAACCTTCTC (((.(((....))).)))
[1]
  Tm: 42.7 °C
[2]
  folding enthalpy: -27.3 kcal/mol

## GAGGATCCGAAAGGACTC (((..(((....))))))
[1]
  Tm: 30.6 °C
[2]
  folding enthalpy: -13.3 kcal/mol

## GAGGATGGAAACGTCTTC ((.((.(....).)).))
[1]
  Tm: 32.9 °C
[2]
  folding enthalpy: -13.1 kcal/mol

## GAGGCAGGAAACTGTCTC (((.(((....))).)))
[1]
  Tm: 50.2 °C
[2]
  folding enthalpy: -34.1 kcal/mol

## GAGGCCACGAAAGTGCTC (((..(((....))))))
[1]
  Tm: 32 °C
[2]
  folding enthalpy: -10.9 kcal/mol

## GAGGCCGAAAGGCCCTC ((((((....))).)))
[1]
  Tm: 58 °C
[2]
  folding enthalpy: -9.16 kcal/mol

## GAGGCCGAAAGGCTCTC ((((((....))).)))
[1]
  Tm: 54.7 °C
[2]
  folding enthalpy: -17.9 kcal/mol

## GAGGCCGAAAGGCTTCTC ((((((....)))..)))
[1]
  Tm: 54.9 °C
[2]
  folding enthalpy: -19.1 kcal/mol

## GAGGCCGGAAACAGCCCC (.(((.(....).))).)
[1]
  Tm: 27.2 °C
[2]
  folding enthalpy: -10.6 kcal/mol

## GAGGCCGGAAACAGCCTC (((((.(....).)))))
[1]
  Tm: 50.2 °C
[2]
  folding enthalpy: -27.5 kcal/mol

## GAGGCCGGAAACGACCCC (.((.((....)).)).)
[1]
  Tm: 30.6 °C
[2]
  folding enthalpy: -19.7 kcal/mol

## GAGGCCGGAAACGGCTTC ((.((((....)))).))
[1]
  Tm: 55.9 °C
[2]
  folding enthalpy: -16.9 kcal/mol

## GAGGCGACGAAAGTCCTC (((..(((....))))))
[1]
  Tm: 38.1 °C
[2]
  folding enthalpy: -12.6 kcal/mol

## GAGGCGCCGAAAGGCCTC (((..(((....))))))
[1]
  Tm: 44.3 °C
[2]
  folding enthalpy: -13.3 kcal/mol

## GAGGCTGGAAACAGCTTC ((.((((....)))).))
[1]
  Tm: 49 °C
[2]
  folding enthalpy: -19.8 kcal/mol

## GAGGCTGGAAACGGCCTC (((((.(....).)))))
[1]
  Tm: 59.6 °C
[2]
  folding enthalpy: -46.4 kcal/mol

## GAGGCTGGAAACGGTCTC (((.(.(....).).)))
[1]
  Tm: 39.6 °C
[2]
  folding enthalpy: -28.5 kcal/mol

## GAGGGAACGAAAGTTCTC (((..(((....))))))
[1]
  Tm: 37.7 °C
[2]
  folding enthalpy: -13.7 kcal/mol

## GAGGGACGAAAGTCCTC (((.(((....))))))
[1]
  Tm: 48.9 °C
[2]
  folding enthalpy: -11.8 kcal/mol

## GAGGGACGAAAGTCTCTC (((.(((....))).)))
[1]
  Tm: 55.4 °C
[2]
  folding enthalpy: -32.4 kcal/mol

## GAGGGAGGAAACTCCTTC ((.((((....)))).))
[1]
  Tm: 38.3 °C
[2]
  folding enthalpy: -19.7 kcal/mol

## GAGGGAGGAAACTCTCTC (((.(((....))).)))
[1]
  Tm: 44.2 °C
[2]
  folding enthalpy: -24.6 kcal/mol

## GAGGGAGGAAACTTCCTC ((((.((....)).))))
[1]
  Tm: 45.6 °C
[2]
  folding enthalpy: -25.6 kcal/mol

## GAGGGCCCGAAAGGGCTC (((..(((....))))))
[1]
  Tm: 43.9 °C
[2]
  folding enthalpy: -8.22 kcal/mol

## GAGGGCGAAAGCCACTC ((((((....))).)))
[1]
  Tm: 53.4 °C
[2]
  folding enthalpy: -13.7 kcal/mol

## GAGGGCGAAAGCCCCTC ((((((....))).)))
[1]
  Tm: 57.1 °C
[2]
  folding enthalpy: -9.57 kcal/mol

## GAGGGCGAAAGCCGTCTC ((((((....)))..)))
[1]
  Tm: 59 °C
[2]
  folding enthalpy: -20.4 kcal/mol

## GAGGGCGAAAGCCTGCTC ((((((....)))..)))
[1]
  Tm: 42.5 °C
[2]
  folding enthalpy: -12.4 kcal/mol

## GAGGGCGGAAACGTCCTC ((((.((....)).))))
[1]
  Tm: 59.1 °C
[2]
  folding enthalpy: -47 kcal/mol

## GAGGGGAAACCCTC (((((....)))))
[1]
  Tm: 54 °C
[2]
  folding enthalpy: -24.7 kcal/mol

## GAGGGGCGAAAGCCCTC (((.(((....))))))
[1]
  Tm: 55.5 °C
[2]
  folding enthalpy: -10.1 kcal/mol

## GAGGGGGGAAACCCTCTC (((.(((....))).)))
[1]
  Tm: 53.7 °C
[2]
  folding enthalpy: -27.6 kcal/mol

## GAGGGGGGAAACTCCCTC (((((.(....).)))))
[1]
  Tm: 53.2 °C
[2]
  folding enthalpy: -34.3 kcal/mol

## GAGGGTACGAAAGTACTC (((..(((....))))))
[1]
  Tm: 36.9 °C
[2]
  folding enthalpy: -11.9 kcal/mol

## GAGGGTGGAAACACCCCC (.(((((....))))).)
[1]
  Tm: 44.8 °C
[2]
  folding enthalpy: -10.7 kcal/mol

## GAGGGTGGAAACACCTTC ((.((((....)))).))
[1]
  Tm: 47 °C
[2]
  folding enthalpy: -15.9 kcal/mol

## GAGGGTGGAAACATCCTC ((((.((....)).))))
[1]
  Tm: 50.5 °C
[2]
  folding enthalpy: -38.8 kcal/mol

## GAGGTAACGAAAGTTCTC (((..(((....))))))
[1]
  Tm: 29 °C
[2]
  folding enthalpy: -11.1 kcal/mol

## GAGGTACCGAAAGGTCTC (((..(((....))))))
[1]
  Tm: 31.4 °C
[2]
  folding enthalpy: -17.5 kcal/mol

## GAGGTAGAAATACCTC ((((((....))))))
[1]
  Tm: 50.2 °C
[2]
  folding enthalpy: -33.5 kcal/mol

## GAGGTAGGAAACCACCTC (((((.(....).)))))
[1]
  Tm: 42.2 °C
[2]
  folding enthalpy: -31 kcal/mol

## GAGGTAGGAAACTGCTTC ((.(.((....)).).))
[1]
  Tm: 26.7 °C
[2]
  folding enthalpy: -15.6 kcal/mol

## GAGGTCCCGAAAGGGCTC (((..(((....))))))
[1]
  Tm: 37.6 °C
[2]
  folding enthalpy: -13.7 kcal/mol

## GAGGTCCGAAAGGACTC (((.(((....))))))
[1]
  Tm: 47.9 °C
[2]
  folding enthalpy: -11.9 kcal/mol

## GAGGTCCGAAAGGATCTC (((.(((....))).)))
[1]
  Tm: 59.6 °C
[2]
  folding enthalpy: -37.9 kcal/mol

## GAGGTGGGAAACCACCTC (((((((....)))))))
[1]
  Tm: 69.2 °C
[2]
  folding enthalpy: -31 kcal/mol

## GAGGTGGGAAACCGTCTC (((..((....))..)))
[1]
  Tm: 31.1 °C
[2]
  folding enthalpy: -8.21 kcal/mol

## GAGGTGGGAAACTACCTC (((((.(....).)))))
[1]
  Tm: 49.7 °C
[2]
  folding enthalpy: -41.1 kcal/mol

## GAGGTTGGAAACAATCTC (((.(((....))).)))
[1]
  Tm: 44.1 °C
[2]
  folding enthalpy: -35.5 kcal/mol

## GAGTAAGGAAACTTACTC (((((((....)))))))
[1]
  Tm: 52.1 °C
[2]
  folding enthalpy: -43.1 kcal/mol

## GAGTAAGGAAACTTGCTC (((.(((....))).)))
[1]
  Tm: 40.3 °C
[2]
  folding enthalpy: -27.8 kcal/mol

## GAGTACACGAAAGTGCTC (((..(((....))))))
[1]
  Tm: 33.7 °C
[2]
  folding enthalpy: -14.9 kcal/mol

## GAGTACGAAAGTAACCTC ((((((....)))..)))
[1]
  Tm: 27.8 °C
[2]
  folding enthalpy: -14.8 kcal/mol

## GAGTACGAAAGTATCCTC ((((((....)))..)))
[1]
  Tm: 25.4 °C
[2]
  folding enthalpy: -17.6 kcal/mol

## GAGTACGAAAGTATGCTC ((((((....)))..)))
[1]
  Tm: 31.5 °C
[2]
  folding enthalpy: -20.8 kcal/mol

## GAGTACGCGAAAGCGCTC (((..(((....))))))
[1]
  Tm: 34.6 °C
[2]
  folding enthalpy: -10 kcal/mol

## GAGTAGCGAAAGCTGCTC (((.(((....))).)))
[1]
  Tm: 60.1 °C
[2]
  folding enthalpy: -36.6 kcal/mol
